The text below walks through data of ChEMBL document CHEMBL1125209, “Boc-CCK-4 derivatives containing side-chain ureas as potent and selective CCK-a receptor agonists” (J Med Chem, 1991).

*1 amine or outer side, *2 acyl side, *3 side chain or, on linkers, in order; H or OH if unused. Where a SMILES comes first, the peptide text is derived from it. Side-chain parts run from the residue outwards. [ ]: non-standard residue; d: D form. The star is where a group is joined. NH(2-CF3-phenyl) = FC(F)(F)c1ccccc1N*; NH(2,6-Me2-phenyl) = Cc1cccc(C)c1N*; NHPh(4-CF3) = FC(F)(F)c1ccc(N*)cc1; NH(3-Cl-phenyl) = Clc1cccc(N*)c1; NH(4-Cl-phenyl) = Clc1ccc(N*)cc1; hCit = NC(=O)NCCCC[C@H](N)C(=O)O; NH(4-Me-phenyl) = Cc1ccc(N*)cc1; NH(2-Me-phenyl) = Cc1ccccc1N*; X3 = O=[N+]([O-])c1ccccc1N*; hLys = NCCCCC[C@H](N)C(=O)O; NH(2-ClPh) = Clc1ccccc1N*; X9 = FC(F)(F)c1cccc(N*)c1; Orn = NCCC[C@H](N)C(=O)O; 2Abz = Nc1ccccc1C(=O)O; Boc = CC(C)(C)OC(=O)*; NHcHex = C1CCC(N*)CC1; CO = O=C([*:1])[*:2]; NHBn = c1ccc(CN*)cc1; X2 = CC(C)c1ccccc1N*; X10 = Brc1ccccc1N*; X5 = Cc1cccc(N*)c1; X6 = COc1ccccc1N*

For test [1], the target named is T1, Cholecystokinin receptor type A (Cavia porcellus, UniProt Q63931).
T1 sequence (Q63931 whole entry): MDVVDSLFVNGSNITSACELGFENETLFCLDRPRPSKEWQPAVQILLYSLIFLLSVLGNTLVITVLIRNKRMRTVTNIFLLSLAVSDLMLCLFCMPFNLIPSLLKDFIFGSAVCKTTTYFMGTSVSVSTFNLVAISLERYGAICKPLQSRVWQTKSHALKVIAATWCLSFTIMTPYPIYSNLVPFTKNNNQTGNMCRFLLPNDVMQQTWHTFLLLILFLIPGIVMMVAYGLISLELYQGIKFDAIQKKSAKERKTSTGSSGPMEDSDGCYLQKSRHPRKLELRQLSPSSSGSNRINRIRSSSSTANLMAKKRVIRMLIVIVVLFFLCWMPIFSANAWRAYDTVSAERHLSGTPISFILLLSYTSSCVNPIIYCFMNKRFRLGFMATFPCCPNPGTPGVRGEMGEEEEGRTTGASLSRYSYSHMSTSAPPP
As to the kind of experiment: Binding affinity for Cholecystokinin type A receptor in guinea pig pancreas by using [125I]BH-CCK-8 as radioligand.

Test [2] is filed under the species Cavia porcellus. Kind of test: Percentage response in phosphoinositide hydrolysis relative to maximal response elicited by CCK-8 in guinea pig pancreatic acini. The format is functional. The procedure, abridged:
(§1)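 Guinea pig pancreatic acini, phosphoinositide hydrolysis. […] Efficacy is expressed as % of the maximal response elicited by CCK-8. Each determination was run in duplicate with <5% sample variability. Means ±SE are given for three or more determinations.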

The species named for test [3] is Cavia porcellus. As to the kind of experiment: The compound was tested for effective concentration for amylase release in guinea pig pancreatic Acini. It counts as functional. A digest of the protocol:
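Amylase release from guinea pig pancreatic acini. […] Each determination was run in duplicate with <5% sample variability. Means ±SE are given where there were three or more determinations.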

Test [4] can be described thus: Selectivity ratio of IC50 measured in guinea pig cortex to that of IC50 for guinea pig pancreas. The note with it: Cavia porcellus.
The species named for test [5] is Cavia porcellus. Kind of test: Effective concentration for hydrolysis of phosphoinositide in guinea pig pancreatic Acini. It counts as functional. The procedure, abridged: as §1

For orientation: IC50 means the midpoint of a concentration-inhibition curve. Read a high IC50 as weaker potency. In general, EC50 refers to the concentration giving half of the maximal effect. Read a low EC50 as greater potency. `CC(C)(C)OC(=O)N[C@@H](Cc1c[nH]c2ccccc12)C(=O)N[C@@H](CCCCNC(=O)Nc1cccc(Cl)c1)C(=O)N[C@@H](CC(=O)O)C(=O)N[C@@H](Cc1ccccc1)C(N)=O` (Boc-WK([CO-NH(3-Cl-phenyl)])DF-NH2) had an IC50 in test [1] of 0.051 µM. Also, the Max response in the test listed under Cavia porcellus [2] worked out at 93%. In the test filed under Cavia porcellus [3], this molecule registered a concentration for a half-maximal effect (EC50) of 0.0044 µM.
In test [1], `CC(C)(C)OC(=O)N[C@@H](Cc1c[nH]c2ccccc12)C(=O)N[C@@H](CCCCNC(N)=O)C(=O)N[C@@H](CC(=O)O)C(=O)N[C@@H](Cc1ccccc1)C(N)=O` (Boc-W[hCit]DF-NH2) yielded an IC50 of 12 µM. Further, in test [4], the Selectivity turned out to be 0.083.
In the case of `CC(C)(C)OC(=O)N[C@@H](Cc1c[nH]c2ccccc12)C(=O)N[C@@H](CCCCNC(=O)Nc1ccccc1Cl)C(=O)N[C@@H](CC(=O)O)C(=O)N[C@@H](Cc1ccccc1)C(N)=O` (Boc-WK([CO-NH(2-ClPh)])DF-NH2), the Max response in the test listed under Cavia porcellus [2] was 91%. Besides, a half-maximal effect in the test listed under Cavia porcellus [5] (EC50) was put at 0.0046 µM.
In test [1], `CC(C)(C)OC(=O)N[C@@H](Cc1c[nH]c2ccccc12)C(=O)N[C@@H](CCCCNC(=O)Nc1ccccc1[N+](=O)[O-])C(=O)N[C@@H](CC(=O)O)C(=O)N[C@@H](Cc1ccccc1)C(N)=O` (Boc-WK([CO-X3])DF-NH2) had an IC50 of 0.022 µM. This molecule also yielded a Max response in the test listed under Cavia porcellus [2] of 100%. The EC50 in the test listed under Cavia porcellus [3] worked out at 0.0019 µM; in the test filed under Cavia porcellus [5], 0.021 µM.
The molecule `Cc1ccc(NC(=O)NCCCC[C@H](NC(=O)[C@H](Cc2c[nH]c3ccccc23)NC(=O)OC(C)(C)C)C(=O)N[C@@H](CC(=O)O)C(=O)N[C@@H](Cc2ccccc2)C(N)=O)cc1` (Boc-WK([CO-NH(4-Me-phenyl)])DF-NH2) registered a Max response in the test listed under Cavia porcellus [2] of 91%. The same molecule registered a concentration giving a half-maximal response (EC50) in the test filed under Cavia porcellus [5] of 0.14 µM.
For `COc1ccccc1NC(=O)NCCCC[C@H](NC(=O)[C@H](Cc1c[nH]c2ccccc12)NC(=O)OC(C)(C)C)C(=O)N[C@@H](CC(=O)O)C(=O)N[C@@H](Cc1ccccc1)C(N)=O` (Boc-WK([CO-X6])DF-NH2), the Max response in the test filed under Cavia porcellus [2] is listed as 100%. Also, a half-maximal effect in the test listed under Cavia porcellus [5] (EC50) was put at 0.0084 µM.
`CC(C)(C)OC(=O)N[C@@H](Cc1c[nH]c2ccccc12)C(=O)N[C@@H](CCCCNC(=O)NC1CCCCC1)C(=O)N[C@@H](CC(=O)O)C(=O)N[C@@H](Cc1ccccc1)C(N)=O` (Boc-WK([CO-NHcHex])DF-NH2) gave a Max response in the test filed under Cavia porcellus [2] of 97%. For the same molecule, the 50% effective concentration (EC50) in the test filed under Cavia porcellus [3] is 0.0042 µM; in the test filed under Cavia porcellus [5], 0.055 µM.
Regarding `Cc1ccccc1NC(=O)NCCC[C@H](NC(=O)[C@H](Cc1c[nH]c2ccccc12)NC(=O)OC(C)(C)C)C(=O)N[C@@H](CC(=O)O)C(=O)N[C@@H](Cc1ccccc1)C(N)=O` (Boc-W[Orn]([CO-NH(2-Me-phenyl)])DF-NH2), the IC50 in test [1] came out at 0.65 µM. The Max response in the test listed under Cavia porcellus [2] is reported as 36%. The same molecule displayed a 50% effective concentration (EC50) in the test filed under Cavia porcellus [3] of 0.42 µM. The Selectivity in test [4] turned out to be 23.
In turn, `COC(=O)c1ccccc1NC(=O)NCCCC[C@H](NC(=O)[C@H](Cc1c[nH]c2ccccc12)NC(=O)OC(C)(C)C)C(=O)N[C@@H](CC(=O)O)C(=O)N[C@@H](Cc1ccccc1)C(N)=O` (Boc-WK([CO-2Abz-OMe])DF-NH2) returned a half-maximal inhibitory concentration (IC50) in test [1] of 0.034 µM. Further, the Selectivity in test [4] was found to be 91.
As for `CC(C)c1ccccc1NC(=O)NCCCC[C@H](NC(=O)[C@H](Cc1c[nH]c2ccccc12)NC(=O)OC(C)(C)C)C(=O)N[C@@H](CC(=O)O)C(=O)N[C@@H](Cc1ccccc1)C(N)=O` (Boc-WK([CO-X2])DF-NH2), the IC50 in test [1] was found to be 0.023 µM. In the test listed under Cavia porcellus [2], this molecule registered a Max response of 85%. This molecule also displayed an EC50 in the test filed under Cavia porcellus [3] of 0.0044 µM. Besides, the Selectivity in test [4] is 250.
As for `CC(C)(C)OC(=O)N[C@@H](Cc1c[nH]c2ccccc12)C(=O)N[C@@H](CCCCNC(=O)NCc1ccccc1)C(=O)N[C@@H](CC(=O)O)C(=O)N[C@@H](Cc1ccccc1)C(N)=O` (Boc-WK([CO-NHBn])DF-NH2), the 50% inhibitory concentration (IC50) in test [1] amounted to 0.23 µM.
Take `Cc1cccc(C)c1NC(=O)NCCCC[C@H](NC(=O)[C@H](Cc1c[nH]c2ccccc12)NC(=O)OC(C)(C)C)C(=O)N[C@@H](CC(=O)O)C(=O)N[C@@H](Cc1ccccc1)C(N)=O` (Boc-WK([CO-NH(2,6-Me2-phenyl)])DF-NH2): the IC50 in test [1] is 0.8 µM. Moreover, the Max response in the test listed under Cavia porcellus [2] turned out to be 40%. The molecule further displayed an EC50 in the test filed under Cavia porcellus [5] of 0.91 µM.
With `CC(C)(C)OC(=O)N[C@@H](Cc1c[nH]c2ccccc12)C(=O)N[C@@H](CCCC/N=C(\S)Nc1ccc(Cl)cc1)C(=O)N[C@@H](CC(=O)O)C(=O)N[C@@H](Cc1ccccc1)C(N)=O`, in test [1], the IC50 amounted to 0.27 µM.
The molecule `CC(C)(C)OC(=O)N[C@@H](Cc1c[nH]c2ccccc12)C(=O)N[C@@H](CCCCNC(=O)Nc1ccc(C(F)(F)F)cc1)C(=O)N[C@@H](CC(=O)O)C(=O)N[C@@H](Cc1ccccc1)C(N)=O` (Boc-WK([CO-NHPh(4-CF3)])DF-NH2) yielded an IC50 in test [1] of 0.17 µM. For the same molecule, the Selectivity in test [4] amounted to 5.
Molecule `CC(C)(C)OC(=O)N[C@@H](Cc1c[nH]c2ccccc12)C(=O)N[C@@H](CCCCNC(=O)Nc1ccc(Cl)cc1)C(=O)N[C@@H](CC(=O)O)C(=O)N[C@@H](Cc1ccccc1)C(N)=O` (Boc-WK([CO-NH(4-Cl-phenyl)])DF-NH2) registered a half-maximal inhibitory concentration (IC50) in test [1] of 0.06 µM. The molecule also displayed a Max response in the test filed under Cavia porcellus [2] of 91%. The EC50 in the test filed under Cavia porcellus [3] came to 0.0096 µM.
`CC(C)(C)OC(=O)N[C@@H](Cc1c[nH]c2ccccc12)C(=O)N[C@@H](CCCCNC(=O)Nc1cccc(C(F)(F)F)c1)C(=O)N[C@@H](CC(=O)O)C(=O)N[C@@H](Cc1ccccc1)C(N)=O` (Boc-WK([CO-X9])DF-NH2): in test [1], the half-inhibitory concentration (IC50) is 0.059 µM.
As to `Cc1ccccc1NC(=O)NCCCC[C@H](NC(=O)[C@H](Cc1c[nH]c2ccccc12)NC(=O)OC(C)(C)C)C(=O)N[C@@H](CC(=O)O)C(=O)N[C@@H](Cc1ccccc1)C(N)=O` (Boc-WK([CO-NH(2-Me-phenyl)])DF-NH2), in the test listed under Cavia porcellus [2], the Max response stood at 101%. Further, in the test listed under Cavia porcellus [5], the concentration for a half-maximal effect (EC50) was found to be 0.012 µM.
On the same counts, the results for `Cc1cccc(NC(=O)NCCCC[C@H](NC(=O)[C@H](Cc2c[nH]c3ccccc23)NC(=O)OC(C)(C)C)C(=O)N[C@@H](CC(=O)O)C(=O)N[C@@H](Cc2ccccc2)C(N)=O)c1` (Boc-WK([CO-X5])DF-NH2) are 95% and 0.051 µM.
Turning to `CSCC[C@H](NC(=O)[C@H](Cc1ccc(OS(=O)(=O)O)cc1)NC(=O)[C@@H](N)CC(=O)O)C(=O)NCC(=O)N[C@@H](Cc1c[nH]c2ccccc12)C(=O)N[C@@H](CCSC)C(=O)N[C@@H](CC(=O)O)C(=O)N[C@@H](Cc1ccccc1)C(N)=O` [SINCALIDE], the EC50 was 0.00047 µM in the test filed under Cavia porcellus [3] and 0.0012 µM in the test filed under Cavia porcellus [5].
For `Cc1ccccc1NC(=O)NCCCCC[C@H](NC(=O)[C@H](Cc1c[nH]c2ccccc12)NC(=O)OC(C)(C)C)C(=O)N[C@@H](CC(=O)O)C(=O)N[C@@H](Cc1ccccc1)C(N)=O` (Boc-W[hLys]([CO-NH(2-Me-phenyl)])DF-NH2), the concentration for half-maximal inhibition (IC50) in test [1] is 0.093 µM. The same molecule returned a Max response in the test listed under Cavia porcellus [2] of 83%. The same molecule had an EC50 in the test listed under Cavia porcellus [3] of 0.012 µM.
On to `CC(C)(C)OC(=O)N[C@@H](Cc1c[nH]c2ccccc12)C(=O)N[C@@H](CCCCNC(=O)Nc1ccccc1C(F)(F)F)C(=O)N[C@@H](CC(=O)O)C(=O)N[C@@H](Cc1ccccc1)C(N)=O` (Boc-WK([CO-NH(2-CF3-phenyl)])DF-NH2), for which the IC50 in test [1] was 0.008 µM. The molecule also displayed a Max response in the test listed under Cavia porcellus [2] of 100%. Further, the values for the EC50 in the test filed under Cavia porcellus [3] and in the test filed under Cavia porcellus [5] were 0.00077 µM and 0.0062 µM, respectively.
`CC(C)(C)OC(=O)N[C@@H](Cc1c[nH]c2ccccc12)C(=O)N[C@@H](CCCCNC(=O)Nc1ccccc1Br)C(=O)N[C@@H](CC(=O)O)C(=O)N[C@@H](Cc1ccccc1)C(N)=O` (Boc-WK([CO-X10])DF-NH2) yielded an IC50 in test [1] of 0.0036 µM.
